Our source for the Lethal dose, IC50 and mortality values is ChEMBL document CHEMBL1136801, “Cyclopropane-containing polyamine analogues are efficient growth inhibitors of a human prostate tumor xenograft in nude mice” (J Med Chem, 2003).

For data set [1], the system named is Mus musculus. The experiment in a line: (§1) Toxicity studies on male athymic NCr-nu mice administered ip daily for 5 consecutive days then rested for 10 days, and a second cycle of treatment also followed the q1d x 5 schedule. The class given is organism-based. The conditions noted are these: in vivo, 240 h.
A further data set relates to DuPro. As to the kind of experiment: Growth inhibitory effect was assessed against the human prostate tumor cell line DuPro using MTT assay. The class given is functional. The conditions noted are these: read-out: ID50 (the source's name). Put shortly:
(§2)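 Cells seeded at 500 per well and incubated overnight at 37 °C in humidified 95% air/5% CO2, then exposed to serially diluted drug for 6 days, each concentration in quadruplicate, with buffer controls. MTT (5 mg/mL solution) added for 4 h at 37 °C; lysed overnight at 37 °C in SDS/DMF buffer, pH 4.8; absorbance at 570 nm. ID50 is the concentration giving 50% growth inhibition.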
A general note: Tetrazolium assays rely on reduction of a dye to a coloured formazan, in cell work by metabolically active cells.

The test system of another data set is PC-3. The experiment in a line: Growth inhibitory effect was assessed against the human prostate tumor cell line PC-3 using MTT assay. As to conditions: read-out: ID50 (the source's name). The class given is functional. Put shortly: as §2
The subject of the next data set is DU-145. The experiment in a line: Growth inhibitory effect was assessed against the human prostate tumor cell line Du-145 using MTT assay. The data set is classed as functional. As to conditions: read-out: ID50 (the source's name). An outline of the steps:
as §2

Data set [2] relates to Mus musculus. The experiment in a line: Toxicity studies on male athymic NCr-nu mice administered ip daily for 5 consecutive days then rested for 10 days, and a second cycle of treatment also followed the q1d x 5 schedule; Death of all treated mice. The data set is classed as organism-based. The conditions noted are these: in vivo, 240 h.
The nature of data set [3]: as §1. The class given is organism-based. The conditions noted are these: mouse, in vivo, read-out: Lethality.
For data set [4], the system named is Mus musculus. The experiment in a line: Toxicity studies on male athymic NCr-nu mice administered ip daily for 5 consecutive days then rested for 10 days, and a second cycle of treatment also followed the q1d x 5 schedule; Two treatment-related deaths out of three animals. The data set is classed as organism-based. As to conditions: in vivo, 240 h.
Data set [5] deals with Mus musculus. As to the kind of experiment: Toxicity studies on male athymic NCr-nu mice administered ip daily for 5 consecutive days then rested for 10 days, and a second cycle of treatment also followed the q1d x 5 schedule; Death of all three mice. The class given is organism-based. The conditions noted are these: in vivo, 240 h.

In the case of `CCNCCCCNCC1CC1CNCCCCNCCCCNCC1CC1CNCCCCNCCCCNCC1CC1CNCCCCNCC.Cl` (stereo not given), in the data set with Mus musculus [1], the Lethal dose was 25 mg/kg. Also, the IC50 in the data set with DuPro came out at 200 nM; with PC-3, 300 nM; with DU-145 it was 220 nM.

Compound `CCNCC1CC1CNCC1CC1CNCC1CC1CNCC.Cl` (stereo not given) gave a Lethal dose in the data set with Mus musculus [2] of 75 mg/kg. Further, the IC50 in the data set with DuPro was 630 nM; in the data set on PC-3, > 31500 nM; with DU-145, 80 nM.

Regarding `CCNCCCCNCCCCNCCCCNCCCCNCC1CC1CNCCCCNCCCCNCCCCNCCCCNCC` (stereo not given), in data set [3], the mortality at 240 h was found to be 100%. Moreover, the IC50 in the data set with DuPro worked out at 340 nM; in the data set on PC-3 it was 400 nM; in the data set on DU-145 it was 200 nM.

As to `CCNCCCCNCC1CC1CNCCCCNCC1CC1CNCCCCNCC.Cl` (stereo not given), the results for the IC50 in the data set with DuPro, with PC-3 and with DU-145 were 380 nM, > 31200 nM and 120 nM, respectively. The compound also returned a Lethal dose in the data set with Mus musculus [4] of 25 mg/kg.

Regarding `CCNCC1CC1CNCCCCNCC1CC1CNCC.Cl` (stereo not given), the IC50 was 260 nM with DuPro, > 31200 nM with PC-3 and 60 nM in the data set on DU-145. The compound further displayed a Lethal dose with Mus musculus [5] of 75 mg/kg.
